In ChEMBL document CHEMBL1629528 (J Med Chem, 2010):
Activity calls are given as the source filed them. No cut-off for these calls is given here.

Legend:
[1] = biological target: T1, 5-hydroxytryptamine receptor 1B (Homo sapiens, UniProt P28222); assay: Displacement of [3H]5-HT from human recombinant 5-HT1B receptor expressed in CHO cells; assay type: cell-based
[2] = biological target: Sodium-dependent serotonin transporter (Rattus norvegicus, UniProt P31652); assay: Inhibition of [3H]5-HT uptake at SERT in rat cortical synaptosomes; assay type: subcellular, Brain
Chain of Sodium-dependent serotonin transporter (P31652 whole entry): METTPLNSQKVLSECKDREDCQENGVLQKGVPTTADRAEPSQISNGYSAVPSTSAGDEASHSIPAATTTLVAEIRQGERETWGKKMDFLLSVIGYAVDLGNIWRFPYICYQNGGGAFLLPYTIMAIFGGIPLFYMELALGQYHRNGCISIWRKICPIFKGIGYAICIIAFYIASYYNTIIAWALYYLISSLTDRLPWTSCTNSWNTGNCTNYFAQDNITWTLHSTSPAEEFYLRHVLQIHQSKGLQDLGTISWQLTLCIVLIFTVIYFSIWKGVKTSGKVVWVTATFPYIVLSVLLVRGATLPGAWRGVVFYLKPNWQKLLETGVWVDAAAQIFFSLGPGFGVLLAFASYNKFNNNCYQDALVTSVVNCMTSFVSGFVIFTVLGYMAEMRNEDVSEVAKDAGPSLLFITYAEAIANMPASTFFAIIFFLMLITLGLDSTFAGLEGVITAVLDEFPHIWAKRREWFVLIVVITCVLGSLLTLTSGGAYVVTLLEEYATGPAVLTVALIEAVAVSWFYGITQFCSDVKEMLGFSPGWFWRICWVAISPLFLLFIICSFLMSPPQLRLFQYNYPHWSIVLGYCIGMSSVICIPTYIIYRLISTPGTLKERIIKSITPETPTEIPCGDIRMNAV

[3] = biological target: T2, 5-hydroxytryptamine receptor 1A (Homo sapiens, UniProt P08908); assay: Displacement of [3H]WAY100635 from human recombinant 5-HT1A receptor expressed in CHO cells; assay type: cell-based
T2 sequence (P08908 whole entry): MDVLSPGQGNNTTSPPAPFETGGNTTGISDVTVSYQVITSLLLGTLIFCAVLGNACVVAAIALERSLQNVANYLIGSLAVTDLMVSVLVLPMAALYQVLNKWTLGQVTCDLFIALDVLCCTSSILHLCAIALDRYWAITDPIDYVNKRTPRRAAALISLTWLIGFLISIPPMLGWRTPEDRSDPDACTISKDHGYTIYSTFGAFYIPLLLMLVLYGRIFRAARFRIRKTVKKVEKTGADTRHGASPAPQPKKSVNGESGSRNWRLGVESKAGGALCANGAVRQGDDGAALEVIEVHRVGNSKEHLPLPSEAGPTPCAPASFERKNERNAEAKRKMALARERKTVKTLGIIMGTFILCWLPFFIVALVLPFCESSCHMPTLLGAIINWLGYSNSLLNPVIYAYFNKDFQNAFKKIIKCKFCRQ

[4] = biological target: T3, 5-hydroxytryptamine receptor 1D (Homo sapiens, UniProt P28221); assay: Displacement of [3H]5-HT from human recombinant 5-HT1D receptor expressed in CHO cells; assay type: cell-based
T3 sequence (P28221 whole entry): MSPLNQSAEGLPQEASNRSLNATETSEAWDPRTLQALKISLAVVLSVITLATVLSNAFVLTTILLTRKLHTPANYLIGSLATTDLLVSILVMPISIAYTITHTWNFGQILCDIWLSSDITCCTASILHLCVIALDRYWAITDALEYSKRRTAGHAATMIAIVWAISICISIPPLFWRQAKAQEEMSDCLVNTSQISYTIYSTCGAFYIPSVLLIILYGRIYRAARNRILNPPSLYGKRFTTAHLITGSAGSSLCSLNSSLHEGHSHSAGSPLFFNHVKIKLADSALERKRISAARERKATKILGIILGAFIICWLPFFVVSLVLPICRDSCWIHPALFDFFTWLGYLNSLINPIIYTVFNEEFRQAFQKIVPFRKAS

[5] = biological target: T4, 5-hydroxytryptamine receptor 1A (Homo sapiens) (UniProt P08908); assay: Inverse agonist activity at human recombinant 5-HT1A receptor expressed in HEK293 cells by [S35]GTPgammaS binding assay; assay type: functional, cell-based
T4 sequence (whole entry): T2 sequence (P08908 whole entry)
Procedure, shortened: (§1)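 [35S]-GTPγS binding in membranes from 10^6 cells (HEK293 for 5-HT1A; CHO for 5-HT1B, 5-HT1D), preincubated 30 min at 30 °C with compound in 20 mM HEPES pH 7.4, 3 mM MgCl2, 100 mM NaCl, 10 μM GDP, 0.2 mM ascorbate. 100 pM [35S]-GTPγS added, 30 min more at 30 °C; nonspecific with 20 μM GTPγS; filtration and scintillation counting.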

[6] = biological target: T1, 5-hydroxytryptamine receptor 1B; assay: Inverse agonist activity at human recombinant 5-HT1B receptor expressed in CHO cells by [S35]GTPgammaS binding assay; assay type: functional, cell-based; procedure, shortened: as §1
[7] = biological target: T3, 5-hydroxytryptamine receptor 1D; assay: Inverse agonist activity at human recombinant 5-HT1D receptor expressed in CHO cells by [S35]GTPgammaS binding assay; assay type: functional, cell-based; procedure, shortened: as §1
[8] = biological target: T1, 5-hydroxytryptamine receptor 1B; assay: Intrinsic activity at human recombinant 5-HT1B receptor expressed in CHO cells by [S35]GTPgammaS binding assay relative to 5-HT; assay type: functional, cell-based; procedure, shortened: as §1
[9] = biological target: T4, 5-hydroxytryptamine receptor 1A (Homo sapiens); assay: Intrinsic activity at human recombinant 5-HT1A receptor expressed in HEK293 cells by [S35]GTPgammaS binding assay relative to 5-HT; assay type: functional, cell-based; procedure, shortened: as §1
[10] = biological target: D(3) dopamine receptor (Homo sapiens, UniProt P35462); assay: Binding affinity to human recombinant dopamine D3 receptor by radioligand displacement assay
Chain of D(3) dopamine receptor (P35462 whole entry): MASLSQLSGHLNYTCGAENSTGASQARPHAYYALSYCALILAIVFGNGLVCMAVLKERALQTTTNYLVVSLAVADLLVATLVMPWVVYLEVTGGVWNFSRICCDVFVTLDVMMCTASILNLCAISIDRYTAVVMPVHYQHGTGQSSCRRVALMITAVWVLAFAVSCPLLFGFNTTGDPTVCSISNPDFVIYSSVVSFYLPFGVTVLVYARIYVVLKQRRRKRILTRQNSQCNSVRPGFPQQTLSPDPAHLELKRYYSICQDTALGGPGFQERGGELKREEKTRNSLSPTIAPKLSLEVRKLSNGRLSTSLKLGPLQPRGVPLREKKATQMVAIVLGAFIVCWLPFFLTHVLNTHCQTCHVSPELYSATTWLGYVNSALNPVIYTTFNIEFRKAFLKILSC

[11] = biological target: 5-hydroxytryptamine receptor 6 (Homo sapiens, UniProt P50406); assay: Binding affinity to human recombinant 5-HT6 receptor by radioligand displacement assay
Chain of 5-hydroxytryptamine receptor 6 (P50406 whole entry): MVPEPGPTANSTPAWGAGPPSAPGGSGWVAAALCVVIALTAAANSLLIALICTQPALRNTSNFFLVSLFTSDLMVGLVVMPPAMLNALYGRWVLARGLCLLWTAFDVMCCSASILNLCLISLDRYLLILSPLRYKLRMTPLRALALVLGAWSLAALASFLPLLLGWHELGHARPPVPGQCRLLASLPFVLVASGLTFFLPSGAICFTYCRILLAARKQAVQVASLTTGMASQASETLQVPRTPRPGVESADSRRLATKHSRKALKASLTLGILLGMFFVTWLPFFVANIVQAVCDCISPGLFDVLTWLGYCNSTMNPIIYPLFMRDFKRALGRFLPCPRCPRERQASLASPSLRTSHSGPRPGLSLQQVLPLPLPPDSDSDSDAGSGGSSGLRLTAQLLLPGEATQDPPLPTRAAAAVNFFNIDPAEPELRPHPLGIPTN

[12] = biological target: 5-hydroxytryptamine receptor 2B (Homo sapiens, UniProt P41595); assay: Binding affinity to human recombinant 5-HT2B receptor by radioligand displacement assay
Chain of 5-hydroxytryptamine receptor 2B (P41595 whole entry): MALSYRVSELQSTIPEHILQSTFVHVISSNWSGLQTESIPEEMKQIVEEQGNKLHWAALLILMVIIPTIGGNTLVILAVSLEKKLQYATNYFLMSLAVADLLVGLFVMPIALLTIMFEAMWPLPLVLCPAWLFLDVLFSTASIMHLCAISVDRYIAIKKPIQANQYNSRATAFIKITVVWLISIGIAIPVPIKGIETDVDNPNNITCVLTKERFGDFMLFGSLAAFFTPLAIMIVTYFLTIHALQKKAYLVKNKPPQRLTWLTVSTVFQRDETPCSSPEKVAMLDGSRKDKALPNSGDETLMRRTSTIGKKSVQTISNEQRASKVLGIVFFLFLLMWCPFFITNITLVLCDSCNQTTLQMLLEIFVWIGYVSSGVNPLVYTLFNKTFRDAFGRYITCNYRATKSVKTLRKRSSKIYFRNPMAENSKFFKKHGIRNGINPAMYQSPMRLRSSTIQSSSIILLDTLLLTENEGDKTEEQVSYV

[13] = biological target: T5, 5-hydroxytryptamine receptor 2C (Homo sapiens, UniProt P28335); assay: Binding affinity to human recombinant 5-HT2C receptor by radioligand displacement assay
T5 sequence (P28335 whole entry): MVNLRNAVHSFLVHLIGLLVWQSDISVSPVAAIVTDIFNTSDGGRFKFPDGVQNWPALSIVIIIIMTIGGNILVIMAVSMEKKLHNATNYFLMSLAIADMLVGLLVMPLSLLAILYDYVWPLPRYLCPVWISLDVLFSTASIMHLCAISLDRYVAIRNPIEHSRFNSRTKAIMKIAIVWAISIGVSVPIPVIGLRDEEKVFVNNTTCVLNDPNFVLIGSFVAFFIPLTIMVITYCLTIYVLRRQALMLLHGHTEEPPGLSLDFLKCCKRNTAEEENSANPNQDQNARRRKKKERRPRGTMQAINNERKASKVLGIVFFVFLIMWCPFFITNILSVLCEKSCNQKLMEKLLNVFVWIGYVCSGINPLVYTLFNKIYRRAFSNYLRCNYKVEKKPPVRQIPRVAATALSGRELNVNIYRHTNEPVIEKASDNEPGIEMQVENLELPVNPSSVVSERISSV

[14] = biological target: D(2) dopamine receptor (Homo sapiens, UniProt P14416); assay: Binding affinity to human recombinant dopamine D2 receptor by radioligand displacement assay
Chain of D(2) dopamine receptor (P14416 whole entry): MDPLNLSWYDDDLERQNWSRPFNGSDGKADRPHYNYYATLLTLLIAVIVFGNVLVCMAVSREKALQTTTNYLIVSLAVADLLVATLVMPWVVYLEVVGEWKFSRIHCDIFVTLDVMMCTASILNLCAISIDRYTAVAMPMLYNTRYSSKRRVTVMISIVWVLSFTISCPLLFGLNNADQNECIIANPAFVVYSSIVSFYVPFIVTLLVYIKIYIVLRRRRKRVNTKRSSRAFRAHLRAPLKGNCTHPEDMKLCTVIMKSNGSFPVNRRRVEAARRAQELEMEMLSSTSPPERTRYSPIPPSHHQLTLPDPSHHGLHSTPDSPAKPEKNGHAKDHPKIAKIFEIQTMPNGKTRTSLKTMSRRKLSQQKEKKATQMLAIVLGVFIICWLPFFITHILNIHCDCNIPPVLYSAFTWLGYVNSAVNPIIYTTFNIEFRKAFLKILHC

[15] = biological target: 5-hydroxytryptamine receptor 7 (Homo sapiens, UniProt P34969); assay: Binding affinity to human recombinant 5-HT7 receptor by radioligand displacement assay
Chain of 5-hydroxytryptamine receptor 7 (P34969 whole entry): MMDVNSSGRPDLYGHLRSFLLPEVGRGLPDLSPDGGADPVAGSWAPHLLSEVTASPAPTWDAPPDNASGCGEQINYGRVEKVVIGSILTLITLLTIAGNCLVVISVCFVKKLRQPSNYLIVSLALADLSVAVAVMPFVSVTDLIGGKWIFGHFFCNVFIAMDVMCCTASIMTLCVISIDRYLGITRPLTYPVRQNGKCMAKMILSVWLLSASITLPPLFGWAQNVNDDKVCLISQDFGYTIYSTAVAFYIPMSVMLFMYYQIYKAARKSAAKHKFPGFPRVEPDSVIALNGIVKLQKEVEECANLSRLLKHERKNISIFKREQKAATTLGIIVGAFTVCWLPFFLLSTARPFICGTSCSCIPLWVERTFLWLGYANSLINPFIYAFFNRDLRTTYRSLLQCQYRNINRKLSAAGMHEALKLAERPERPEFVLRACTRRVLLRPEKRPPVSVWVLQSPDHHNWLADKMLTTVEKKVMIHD

[16] = biological target: 5-hydroxytryptamine receptor 2A (Homo sapiens, UniProt P28223); assay: Binding affinity to human recombinant 5-HT2A receptor by radioligand displacement assay
Chain of 5-hydroxytryptamine receptor 2A (P28223 whole entry): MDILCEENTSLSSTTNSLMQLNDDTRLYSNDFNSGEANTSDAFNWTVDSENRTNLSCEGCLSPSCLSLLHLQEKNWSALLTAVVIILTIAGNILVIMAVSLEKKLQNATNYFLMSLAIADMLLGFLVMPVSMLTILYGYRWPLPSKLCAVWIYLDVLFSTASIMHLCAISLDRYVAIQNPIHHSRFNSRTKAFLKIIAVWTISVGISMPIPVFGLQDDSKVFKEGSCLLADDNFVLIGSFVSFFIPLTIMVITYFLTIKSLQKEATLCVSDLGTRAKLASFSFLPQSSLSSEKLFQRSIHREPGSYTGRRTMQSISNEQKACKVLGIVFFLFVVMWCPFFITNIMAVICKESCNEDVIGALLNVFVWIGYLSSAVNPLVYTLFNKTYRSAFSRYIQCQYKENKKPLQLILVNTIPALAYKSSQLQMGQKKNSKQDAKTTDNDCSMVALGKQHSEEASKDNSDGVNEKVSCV

[17] = biological target: T3, 5-hydroxytryptamine receptor 1D; assay: Intrinsic activity at human recombinant 5-HT1D receptor expressed in CHO cells by [S35]GTPgammaS binding assay relative to 5-HT; assay type: functional, cell-based; procedure, shortened: as §1
[18] = biological target: Voltage-gated inwardly rectifying potassium channel KCNH2 (Homo sapiens, UniProt Q12809); assay: Displacement of [3H]dofetilide from human ERG by SPA

T1 sequence (P28222 whole entry): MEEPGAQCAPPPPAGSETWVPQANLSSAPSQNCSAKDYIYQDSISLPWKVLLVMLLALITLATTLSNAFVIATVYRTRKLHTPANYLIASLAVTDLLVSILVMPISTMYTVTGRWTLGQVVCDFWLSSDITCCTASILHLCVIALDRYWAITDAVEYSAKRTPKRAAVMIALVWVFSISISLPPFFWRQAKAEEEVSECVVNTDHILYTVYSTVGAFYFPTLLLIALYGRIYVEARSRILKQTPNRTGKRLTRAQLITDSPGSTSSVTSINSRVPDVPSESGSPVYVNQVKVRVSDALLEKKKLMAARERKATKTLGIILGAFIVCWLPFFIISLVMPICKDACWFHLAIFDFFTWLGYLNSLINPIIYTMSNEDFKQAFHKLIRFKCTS

Row | Compound | Ki [1] | Ki [2] | Ki [3] | Ki [4] | Activity [5] | Activity [6] | further results
1 | COc1ccccc1C(=O)Nc1cccc(CCN2CCN(c3cccc4nc(C)ccc34)CC2)c1 | 3.98 nM | 794 nM | 2.51 nM | 0.631 nM | – | – | –
2 | COc1ccc(C(=O)Nc2cccc(CCN3CCN(c4cccc5nc(C)ccc45)CC3)c2)cc1 | 3.98 nM | 1260 nM | 3.16 nM | 0.501 nM | Active | Active | Activity [7]: Active
3 | Cc1ccc2c(N3CCN(CCc4cccc(NC(=O)c5scnc5C)c4)CC3)cccc2n1 | 2 nM | 501 nM | 0.398 nM | 0.251 nM | Active | – | Intrinsic activity [8]: 0; Activity [7]: Active
4 | Cc1ccc2c(N3CCN(CCc4ccc5c(c4)NC(=O)CO5)CC3)cccc2n1 | – | – | – | – | – | – | Intrinsic activity [8]: 0.1; Intrinsic activity [9]: 0.2
5 | Cc1ccc2c(N3CCN(CCc4cccc(N5CCCOC5=O)c4)CC3)cccc2n1 | 31.6 nM | – | 2.51 nM | 0.251 nM | – | – | –
6 | Cc1ccc2c(N3CCN(CCc4cccc(NC(=O)c5cnccn5)c4)CC3)cccc2n1 | 1.26 nM | 398 nM | 0.501 nM | 0.2 nM | – | – | Ki [10]: 79.4 nM; Ki [11]: 794 nM; Ki [12]: 794 nM; Ki [13]: > 1580 nM; Ki [14]: 200 nM; Ki [15]: 200 nM; Ki [16]: 158 nM
7 | CCCS(=O)(=O)Nc1cccc(CCN2CCN(c3cccc4nc(C)ccc34)CC2)c1 | 2 nM | – | 1.58 nM | 0.631 nM | – | – | –
8 | Cc1ccc2c(N3CCN(CCc4cccc(NC(=O)c5ccccc5F)c4)CC3)cccc2n1 | 3.16 nM | 631 nM | 1 nM | 0.251 nM | Active | – | Intrinsic activity [8]: 0; Activity [7]: Active
9 | COc1cccc(C(=O)Nc2cccc(CCN3CCN(c4cccc5nc(C)ccc45)CC3)c2)c1 | 1.58 nM | 1260 nM | 2 nM | 0.158 nM | – | – | –
10 | Cc1ccc2c(N3CCN(CCc4cccc(NC(=O)c5ccc(F)cc5)c4)CC3)cccc2n1 | 5.01 nM | 794 nM | 1.26 nM | 0.398 nM | Active | Active | Intrinsic activity [17]: 0
11 | Cc1ccc2c(N3CCN(CCc4cccc(NC(=O)Nc5ccc(F)cc5)c4)CC3)cccc2n1 | 3.16 nM | 1260 nM | 2.51 nM | 0.501 nM | – | – | –
12 | Cc1ccc2c(N3CCN(CCc4cccc(N5CCCNC5=O)c4)CC3)cccc2n1 | 39.8 nM | – | 3.16 nM | 0.316 nM | – | – | –
13 | Cc1ccc2c(N3CCN(CCc4cccc(-n5cccn5)c4)CC3)cccc2n1 | 1.58 nM | 316 nM | 0.501 nM | 0.158 nM | – | – | Ki [10]: 50.1 nM; Ki [11]: > 10000 nM; Ki [12]: 79.4 nM; Ki [13]: 2000 nM; Ki [14]: 398 nM; Ki [15]: 126 nM; Ki [16]: 398 nM
14 | Cc1ccc2c(N3CCN(CCc4cccc(N)c4)CC3)cccc2n1 | 7.94 nM | – | 15.8 nM | 0.501 nM | – | – | –
15 | Cc1ccc2c(N3CCN(CCc4cccc(NC(=O)Nc5ccccc5F)c4)CC3)cccc2n1 | 1 nM | 2000 nM | 3.16 nM | 0.2 nM | – | – | –
16 | Cc1ccc2c(N3CCN(CCc4cccc(N5C(=O)CCC5=O)c4)CC3)cccc2n1 | 39.8 nM | 20000 nM | 3.16 nM | 1.58 nM | – | – | –
17 | Cc1ccc2c(N3CCN(CCc4cccc(NC(=O)c5cccc(F)c5)c4)CC3)cccc2n1 | 3.16 nM | 631 nM | 0.631 nM | 0.316 nM | Active | Active | Activity [7]: Active
18 | Cc1ccc2c(OCCN3CCC(Cc4cccc(NS(C)(=O)=O)c4)CC3)cccc2n1 | – | – | – | – | Active | – | Intrinsic activity [8]: 0.3; Intrinsic activity [17]: 0
19 | Cc1ccc2c(N3CCN(CCc4cccc(NC(=O)Nc5cccc(F)c5)c4)CC3)cccc2n1 | 3.98 nM | 2510 nM | 3.98 nM | 0.631 nM | – | Active | Intrinsic activity [17]: 0; Intrinsic activity [9]: 0

Now from value to compound, other results behind:

Row | Ki [1] | Ki [2] | Ki [3] | Ki [4] | Activity [5] | Activity [6] | Compound | further results
20 | 2 nM | 794 nM | 5.01 nM | 0.158 nM | – | – | CCCNC(=O)Nc1cccc(CCN2CCN(c3cccc4nc(C)ccc34)CC2)c1 | –
21 | 2 nM | 1580 nM | 6.31 nM | 0.316 nM | Active | Active | Cc1ccc2c(N3CCN(CCc4cccc(NC(=O)C(C)(C)C)c4)CC3)cccc2n1 | Activity [7]: Active
22 | 1.26 nM | 1260 nM | 2 nM | 0.2 nM | – | Active | CCC(=O)Nc1cccc(CCN2CCN(c3cccc4nc(C)ccc34)CC2)c1 | Intrinsic activity [9]: 0; Activity [7]: Active
23 | – | 501 nM | 0.398 nM | 0.251 nM | – | Active | COC(=O)Nc1cccc(CCN2CCN(c3cccc4nc(C)ccc34)CC2)c1 | Ki [10]: 100 nM; Ki [11]: > 1580 nM; Intrinsic activity [17]: 0; Ki [12]: 200 nM; Intrinsic activity [9]: 0; Ki [13]: 794 nM; Ki [14]: 200 nM; Ki [15]: 25.1 nM; Ki [16]: 200 nM
24 | 3.98 nM | 794 nM | 7.94 nM | 0.251 nM | – | – | Cc1ccc2c(N3CCN(CCc4cccc(NC(=O)NC(C)(C)C)c4)CC3)cccc2n1 | –
25 | 0.501 nM | 1260 nM | 1 nM | 0.251 nM | – | – | CC(=O)Nc1cccc(CCN2CCN(c3cccc4nc(C)ccc34)CC2)c1 | Ki [10]: 158 nM; Ki [11]: > 3980 nM; Ki [12]: 158 nM; Ki [13]: 1000 nM; Ki [14]: 398 nM; Ki [15]: 63.1 nM; Ki [16]: 251 nM
26 | 0.794 nM | 3160 nM | 0.794 nM | 0.126 nM | – | – | Cc1ccc2c(N3CCN(CCc4cccc(NS(C)(=O)=O)c4)CC3)cccc2n1 | Ki [10]: 200 nM; Ki [11]: > 2510 nM; Ki [12]: 398 nM; Ki [18]: 501 nM; Ki [13]: 3160 nM; Ki [14]: 398 nM; Ki [15]: 100 nM; Ki [16]: 794 nM
27 | 1.26 nM | 794 nM | 1.26 nM | 0.126 nM | – | – | CCOC(=O)Nc1cccc(CCN2CCN(c3cccc4nc(C)ccc34)CC2)c1 | –
28 | 3.16 nM | 501 nM | 0.794 nM | 0.398 nM | Active | Active | Cc1ccc2c(N3CCN(CCc4cccc(NC(=O)c5csc(C)n5)c4)CC3)cccc2n1 | Ki [18]: 316 nM; Activity [7]: Active
29 | 1.58 nM | 1260 nM | 2 nM | 0.158 nM | Active | Active | Cc1ccc2c(N3CCN(CCc4cccc(NC(=O)C(C)C)c4)CC3)cccc2n1 | Activity [7]: Active
30 | 12.6 nM | – | 2 nM | 0.316 nM | – | – | CC(=O)N(C)c1cccc(CCN2CCN(c3cccc4nc(C)ccc34)CC2)c1 | Intrinsic activity [8]: 0.2; Intrinsic activity [17]: 0; Intrinsic activity [9]: 0.1
